Legend:
[1] = target: Tyrosine-protein kinase JAK2 (Homo sapiens) (UniProt O60674); test: Binding affinity to wild-type human partial length JAK2 JH1 catalytic domain (A829 to G1132 residues) expressed in mammalian expression system assessed as residual binding level at 1 uM by Kinomescan method relative to control
[2] = test system: Epidermal growth factor receptor (Homo sapiens), P00533 [G719C]; test: Binding affinity to human partial length EGFR G719C mutant (R669 to V1011 residues) expressed in bacterial expression system assessed as residual binding level at 1 uM by Kinomescan method relative to control
How it was run: (§1)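 Kinome-wide selectivity panel run by the KINOMEscan method, with the test compound at a single concentration of 1 μM. Wild-type and mutant kinases were profiled in the same screen.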

[3] = target: Serine/threonine-protein kinase LATS1 (Homo sapiens) (UniProt O95835); test: Binding affinity to wild-type human partial length LATS1 (Q678 to V1130 residues) expressed in bacterial expression system assessed as residual binding level at 1 uM by Kinomescan method relative to control
[4] = target: Wee1-like protein kinase 2 (Homo sapiens) (UniProt P0C1S8); test: Binding affinity to wild-type human partial length WEE2 (M204 to K492 residues) expressed in bacterial expression system assessed as residual binding level at 1 uM by Kinomescan method relative to control
[5] = target: RAC-alpha serine/threonine-protein kinase (Homo sapiens) (UniProt P31749); test: Binding affinity to wild-type human partial length AKT1 expressed in bacterial expression system assessed as residual binding level at 1 uM by Kinomescan method relative to control
[6] = target: Atypical kinase COQ8A, mitochondrial (Homo sapiens) (UniProt Q8NI60); test: Binding affinity to wild-type human full length ADCK3 (M280 to Q647 residues) expressed in bacterial expression system assessed as residual binding level at 1 uM by Kinomescan method relative to control
[7] = target: Ephrin type-A receptor 1 (Homo sapiens) (UniProt P21709); test: Binding affinity to wild-type human partial length EPHA1 (V588 to I913 residues) expressed in bacterial expression system assessed as residual binding level at 1 uM by Kinomescan method relative to control
[8] = target: Phosphatidylinositol 4,5-bisphosphate 3-kinase catalytic subunit gamma isoform (Homo sapiens) (UniProt P48736); test: Binding affinity to wild-type human partial length PIK3CG (S144 to A1102 residues) expressed in mammalian expression system assessed as residual binding level at 1 uM by Kinomescan method relative to control
[9] = target: Activated CDC42 kinase 1 (Homo sapiens, UniProt Q07912); test: Binding affinity to wild-type human partial length TNK2 (S159 to D474 residues) expressed in bacterial expression system assessed as residual binding level at 1 uM by Kinomescan method relative to control
[10] = target: Dual specificity tyrosine-phosphorylation-regulated kinase 1B (Homo sapiens) (UniProt Q9Y463); test: Binding affinity to wild-type human full length DYRK1B (M1 to S629 residues) expressed in bacterial expression system assessed as residual binding level at 1 uM by Kinomescan method relative to control
[11] = Drug uptake in mouse plasma at 10 mg/kg, po after 8 hrs; format: ADME, organism-based
[12] = target: MAP kinase-activated protein kinase 2 (Homo sapiens) (UniProt P49137); test: Binding affinity to wild-type human partial length MAPKAPK2 (V48 to D345 residues) expressed in bacterial expression system assessed as residual binding level at 1 uM by Kinomescan method relative to control
[13] = target: Myosin light chain kinase (Homo sapiens) (UniProt Q32MK0); test: Binding affinity to wild-type human partial length MLCK (D488 to K800 residues) expressed in bacterial expression system assessed as residual binding level at 1 uM by Kinomescan method relative to control
[14] = target: Serine/threonine-protein kinase D3 (Homo sapiens) (UniProt O94806); test: Binding affinity to wild-type human partial length PRKD3 (S543 to E863 residues) expressed in bacterial expression system assessed as residual binding level at 1 uM by Kinomescan method relative to control
[15] = target: Non-receptor tyrosine-protein kinase TYK2 (Homo sapiens) (UniProt P29597); test: Binding affinity to wild-type human partial length TYK2 JH1 catalytic domain (V877 to C1187 residues) expressed in mammalian expression system assessed as residual binding level at 1 uM by Kinomescan method relative to control
[16] = target: Dual specificity mitogen-activated protein kinase kinase 5 (Homo sapiens) (UniProt Q13163); test: Binding affinity to wild-type human partial length MEK5 (L98 to P448 residues) expressed in mammalian expression system assessed as residual binding level at 1 uM by Kinomescan method relative to control
[17] = target: Mitogen-activated protein kinase kinase kinase 5 (Homo sapiens) (UniProt Q99683); test: Binding affinity to wild-type human partial length ASK1 (E648 to S964 residues) expressed in bacterial expression system assessed as residual binding level at 1 uM by Kinomescan method relative to control
[18] = target: Tyrosine-protein kinase CSK (Homo sapiens) (UniProt P41240); test: Binding affinity to wild-type human full length CSK (M1 to L450 residues) expressed in bacterial expression system assessed as residual binding level at 1 uM by Kinomescan method relative to control
[19] = target: Serine/threonine-protein kinase PAK 6 (Homo sapiens) (UniProt Q9NQU5); test: Binding affinity to wild-type human partial length PAK6 (N298 to C681 residues) expressed in bacterial expression system assessed as residual binding level at 1 uM by Kinomescan method relative to control
[20] = test system: Mast/stem cell growth factor receptor Kit (Homo sapiens), P10721 [V559D,T670I]; test: Binding affinity to human partial length KIT V559D/T670I double mutant (Y545 to D952 residues) expressed in bacterial expression system assessed as residual binding level at 1 uM by Kinomescan method relative to control; how it was run: as §1
[21] = Drug uptake in mouse lung at 10 mg/kg, po after 2 hrs; format: ADME, organism-based; conditions: read-out: Drug uptake
[22] = target: Serine/threonine-protein kinase pim-2 (Homo sapiens) (UniProt Q9P1W9); test: Binding affinity to wild-type human partial length PIM2 (M1 to E291 residues) expressed in bacterial expression system assessed as residual binding level at 1 uM by Kinomescan method relative to control
[23] = target: 5'-AMP-activated protein kinase catalytic subunit alpha-2 (Homo sapiens) (UniProt P54646); test: Binding affinity to wild-type human partial length AMPK alpha2 (M1 to E306 residues) expressed in bacterial expression system assessed as residual binding level at 1 uM by Kinomescan method relative to control
[24] = test system: Hepatocyte growth factor receptor (Homo sapiens), P08581 [M1250T]; test: Binding affinity to human partial length MET M1250T mutant (D1010 to S1367 residues) expressed in bacterial expression system assessed as residual binding level at 1 uM by Kinomescan method relative to control; how it was run: as §1
[25] = target: Serine/threonine-protein kinase MRCK gamma (Homo sapiens) (UniProt Q6DT37); test: Binding affinity to wild-type human partial length DMPK2 (S46 to S408 residues) expressed in bacterial expression system assessed as residual binding level at 1 uM by Kinomescan method relative to control

5'-AMP-activated protein kinase catalytic subunit alpha-2 (Homo sapiens), sequence (P54646 whole entry, looked up, the tested form may be a part): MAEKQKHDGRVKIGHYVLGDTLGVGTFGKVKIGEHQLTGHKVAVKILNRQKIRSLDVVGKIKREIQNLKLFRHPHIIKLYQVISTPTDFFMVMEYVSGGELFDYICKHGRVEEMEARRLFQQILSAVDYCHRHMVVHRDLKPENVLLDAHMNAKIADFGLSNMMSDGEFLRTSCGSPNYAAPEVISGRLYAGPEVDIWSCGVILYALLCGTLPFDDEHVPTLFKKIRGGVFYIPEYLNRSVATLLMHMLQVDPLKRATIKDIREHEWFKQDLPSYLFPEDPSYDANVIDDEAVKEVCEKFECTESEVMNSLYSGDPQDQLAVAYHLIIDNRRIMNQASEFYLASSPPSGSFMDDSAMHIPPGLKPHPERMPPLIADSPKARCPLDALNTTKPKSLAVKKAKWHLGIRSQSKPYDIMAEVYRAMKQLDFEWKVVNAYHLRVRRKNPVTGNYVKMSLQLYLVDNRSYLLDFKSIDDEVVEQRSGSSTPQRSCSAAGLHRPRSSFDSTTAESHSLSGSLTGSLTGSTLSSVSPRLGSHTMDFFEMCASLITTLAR
Serine/threonine-protein kinase PAK 6 (Homo sapiens), sequence (Q9NQU5 whole entry, looked up, the tested form may be a part): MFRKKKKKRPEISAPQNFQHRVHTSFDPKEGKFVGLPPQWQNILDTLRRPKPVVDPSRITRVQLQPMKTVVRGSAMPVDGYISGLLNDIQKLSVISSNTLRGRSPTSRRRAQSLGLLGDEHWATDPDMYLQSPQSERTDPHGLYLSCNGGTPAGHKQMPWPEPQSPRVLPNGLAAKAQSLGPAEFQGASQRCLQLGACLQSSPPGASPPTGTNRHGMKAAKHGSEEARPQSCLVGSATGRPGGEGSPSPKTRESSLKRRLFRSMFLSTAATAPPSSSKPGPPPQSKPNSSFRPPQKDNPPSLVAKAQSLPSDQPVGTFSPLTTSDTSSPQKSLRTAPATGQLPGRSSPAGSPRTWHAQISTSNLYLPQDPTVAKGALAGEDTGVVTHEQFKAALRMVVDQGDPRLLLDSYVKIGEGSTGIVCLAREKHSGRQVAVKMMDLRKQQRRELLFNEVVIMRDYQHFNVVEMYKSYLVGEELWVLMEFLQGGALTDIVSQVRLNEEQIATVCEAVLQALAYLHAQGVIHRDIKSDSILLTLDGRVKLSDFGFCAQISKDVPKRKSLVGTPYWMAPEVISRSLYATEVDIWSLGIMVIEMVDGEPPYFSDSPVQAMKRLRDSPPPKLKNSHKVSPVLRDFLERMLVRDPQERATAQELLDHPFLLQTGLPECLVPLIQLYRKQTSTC
Dual specificity mitogen-activated protein kinase kinase 5 (Homo sapiens), sequence (Q13163 whole entry, the tested form may be a part): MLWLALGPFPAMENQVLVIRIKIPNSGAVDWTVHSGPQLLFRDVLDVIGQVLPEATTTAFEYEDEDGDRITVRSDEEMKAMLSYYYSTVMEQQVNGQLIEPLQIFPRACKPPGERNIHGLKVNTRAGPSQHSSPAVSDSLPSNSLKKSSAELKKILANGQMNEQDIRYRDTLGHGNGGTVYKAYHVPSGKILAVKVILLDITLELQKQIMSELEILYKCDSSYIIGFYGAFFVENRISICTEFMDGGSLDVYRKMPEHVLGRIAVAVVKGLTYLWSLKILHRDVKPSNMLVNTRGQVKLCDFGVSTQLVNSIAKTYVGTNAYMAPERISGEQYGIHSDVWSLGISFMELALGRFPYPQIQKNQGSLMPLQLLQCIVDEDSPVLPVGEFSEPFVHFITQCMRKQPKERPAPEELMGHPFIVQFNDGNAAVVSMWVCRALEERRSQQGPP
Wee1-like protein kinase 2 (Homo sapiens), sequence (P0C1S8 whole entry, looked up, the tested form may be a part): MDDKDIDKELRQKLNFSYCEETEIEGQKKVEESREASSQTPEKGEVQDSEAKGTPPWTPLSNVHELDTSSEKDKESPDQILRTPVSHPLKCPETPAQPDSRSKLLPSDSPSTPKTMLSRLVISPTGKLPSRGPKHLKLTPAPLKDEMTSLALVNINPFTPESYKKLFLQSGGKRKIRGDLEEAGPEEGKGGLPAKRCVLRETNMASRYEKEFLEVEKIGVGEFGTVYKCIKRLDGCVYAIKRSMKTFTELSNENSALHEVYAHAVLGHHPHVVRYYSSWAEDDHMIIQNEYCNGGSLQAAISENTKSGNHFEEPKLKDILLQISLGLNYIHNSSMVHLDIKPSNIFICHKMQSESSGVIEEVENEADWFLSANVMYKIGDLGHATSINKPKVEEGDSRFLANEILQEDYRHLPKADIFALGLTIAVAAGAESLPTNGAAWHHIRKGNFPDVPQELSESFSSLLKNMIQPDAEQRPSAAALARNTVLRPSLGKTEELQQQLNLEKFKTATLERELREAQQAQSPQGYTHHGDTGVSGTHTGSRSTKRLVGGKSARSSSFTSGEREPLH
Serine/threonine-protein kinase LATS1 (Homo sapiens), sequence (O95835 whole entry, the tested form may be a part): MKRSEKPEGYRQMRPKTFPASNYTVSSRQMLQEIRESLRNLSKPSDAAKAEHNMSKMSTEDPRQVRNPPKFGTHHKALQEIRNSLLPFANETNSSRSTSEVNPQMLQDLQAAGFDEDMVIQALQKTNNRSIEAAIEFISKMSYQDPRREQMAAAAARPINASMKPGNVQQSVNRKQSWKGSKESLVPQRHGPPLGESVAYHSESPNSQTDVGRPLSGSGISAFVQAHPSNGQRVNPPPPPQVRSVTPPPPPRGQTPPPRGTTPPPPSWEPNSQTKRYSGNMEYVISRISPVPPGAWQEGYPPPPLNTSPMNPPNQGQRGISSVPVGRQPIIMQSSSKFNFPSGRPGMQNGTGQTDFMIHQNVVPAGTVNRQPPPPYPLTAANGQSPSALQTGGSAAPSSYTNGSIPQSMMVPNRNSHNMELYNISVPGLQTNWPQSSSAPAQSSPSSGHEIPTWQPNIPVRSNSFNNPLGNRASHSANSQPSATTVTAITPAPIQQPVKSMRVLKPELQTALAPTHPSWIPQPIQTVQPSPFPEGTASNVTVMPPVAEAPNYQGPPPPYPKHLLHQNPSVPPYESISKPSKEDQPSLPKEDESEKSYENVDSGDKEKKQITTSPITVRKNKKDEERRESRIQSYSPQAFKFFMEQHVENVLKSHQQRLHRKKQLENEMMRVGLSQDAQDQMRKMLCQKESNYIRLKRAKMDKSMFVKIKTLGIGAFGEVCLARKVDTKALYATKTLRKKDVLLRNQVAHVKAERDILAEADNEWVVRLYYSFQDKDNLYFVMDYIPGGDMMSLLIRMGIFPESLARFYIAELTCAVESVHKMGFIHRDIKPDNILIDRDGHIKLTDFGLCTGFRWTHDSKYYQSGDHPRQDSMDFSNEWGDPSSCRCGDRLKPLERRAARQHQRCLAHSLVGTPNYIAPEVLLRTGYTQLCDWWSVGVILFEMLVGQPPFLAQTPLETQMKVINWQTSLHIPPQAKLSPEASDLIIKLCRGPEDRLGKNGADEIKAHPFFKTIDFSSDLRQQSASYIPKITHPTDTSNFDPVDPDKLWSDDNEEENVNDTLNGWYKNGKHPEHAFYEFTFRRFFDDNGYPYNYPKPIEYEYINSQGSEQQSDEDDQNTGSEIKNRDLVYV
Tyrosine-protein kinase CSK (Homo sapiens), sequence (P41240 2-450 limits assumed): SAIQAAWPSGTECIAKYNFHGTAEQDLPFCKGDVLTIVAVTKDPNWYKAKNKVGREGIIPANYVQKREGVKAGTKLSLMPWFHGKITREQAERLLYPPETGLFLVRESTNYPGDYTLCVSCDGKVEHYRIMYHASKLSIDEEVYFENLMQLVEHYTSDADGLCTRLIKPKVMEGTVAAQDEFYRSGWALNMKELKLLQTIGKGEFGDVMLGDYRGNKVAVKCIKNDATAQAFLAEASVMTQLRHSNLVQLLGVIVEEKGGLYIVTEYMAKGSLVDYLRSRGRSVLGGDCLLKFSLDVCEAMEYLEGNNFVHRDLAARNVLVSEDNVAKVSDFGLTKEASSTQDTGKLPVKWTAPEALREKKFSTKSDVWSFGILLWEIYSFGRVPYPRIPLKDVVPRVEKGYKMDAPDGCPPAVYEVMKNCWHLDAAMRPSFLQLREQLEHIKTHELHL
Myosin light chain kinase (Homo sapiens), sequence (Q32MK0 whole entry, the tested form may be a part): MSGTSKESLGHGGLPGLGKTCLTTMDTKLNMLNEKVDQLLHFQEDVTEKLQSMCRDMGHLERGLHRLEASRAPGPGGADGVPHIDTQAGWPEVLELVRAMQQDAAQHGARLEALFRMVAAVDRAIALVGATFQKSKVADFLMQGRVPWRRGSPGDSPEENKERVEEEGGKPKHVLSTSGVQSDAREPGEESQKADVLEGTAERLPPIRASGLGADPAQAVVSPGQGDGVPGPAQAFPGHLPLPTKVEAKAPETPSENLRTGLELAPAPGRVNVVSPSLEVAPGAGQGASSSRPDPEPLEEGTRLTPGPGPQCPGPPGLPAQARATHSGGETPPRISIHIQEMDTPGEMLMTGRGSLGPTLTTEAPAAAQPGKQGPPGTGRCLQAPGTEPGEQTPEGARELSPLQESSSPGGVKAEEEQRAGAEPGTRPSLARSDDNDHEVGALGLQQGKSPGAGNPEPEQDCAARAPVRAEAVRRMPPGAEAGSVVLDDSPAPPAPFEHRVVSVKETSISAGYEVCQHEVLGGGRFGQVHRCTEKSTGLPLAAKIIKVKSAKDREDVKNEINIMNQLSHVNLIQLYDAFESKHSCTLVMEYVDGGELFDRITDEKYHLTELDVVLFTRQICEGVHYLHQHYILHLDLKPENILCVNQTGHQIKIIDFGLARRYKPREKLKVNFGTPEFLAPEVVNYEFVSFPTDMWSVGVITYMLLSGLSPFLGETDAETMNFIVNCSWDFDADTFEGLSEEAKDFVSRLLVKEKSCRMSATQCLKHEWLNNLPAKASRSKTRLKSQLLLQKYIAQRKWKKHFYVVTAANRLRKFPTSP
Serine/threonine-protein kinase pim-2 (Homo sapiens), sequence (Q9P1W9 whole entry, looked up, the tested form may be a part): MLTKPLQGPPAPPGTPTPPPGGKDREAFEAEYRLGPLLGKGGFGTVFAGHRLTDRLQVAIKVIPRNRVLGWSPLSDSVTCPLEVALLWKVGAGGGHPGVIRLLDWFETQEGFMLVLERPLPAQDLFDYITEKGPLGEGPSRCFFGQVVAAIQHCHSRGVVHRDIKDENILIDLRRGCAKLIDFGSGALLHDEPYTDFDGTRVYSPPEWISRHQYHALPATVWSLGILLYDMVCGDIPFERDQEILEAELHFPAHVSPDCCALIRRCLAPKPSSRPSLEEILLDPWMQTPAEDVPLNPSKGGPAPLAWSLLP

## C=CC(=O)Nc1cc(Nc2ncc(Cl)c(Nc3ccccc3S(=O)(=O)C(C)C)n2)c(OC)cc1N(C)CCN(C)C
[1]
  Activity: 5.7%
[2]
  Activity: 0.95%
[3]
  Activity: 82%
[4]
  Activity: 93%
[5]
  Activity: 98%
[6]
  Activity: 100%
[7]
  Activity: 12%
[8]
  Activity: 98%
[9]
  Activity: 0.15%
[10]
  Activity: 48%
[11]
  concentration at 8 h: 10 nM
[12]
  Activity: 100%
[13]
  Activity: 100%
[14]
  Activity: 0%
[15]
  Activity: 17%
[16]
  Activity: 28%
[17]
  Activity: 100%
[18]
  Activity: 69%
[19]
  Activity: 96%
[20]
  Activity: 60%
[21]
  concentration at 2 h: 4640 nM
[22]
  Activity: 100%
[23]
  Activity: 23%
[24]
  Activity: 14%
[25]
  Activity: 91%
